We go through four compounds from paper PMC8914349 (Molecular cancer therapeutics, 2020).

In series [1] the test system is canine MM cells (M1, M5, M2, M3, and Jones). Nature of the series: MTS viability assay, 72h, canine MM cell lines. In kind it is cell-based. To be noted: canine MM cells in vitro, single agent. (In general: Tetrazolium dyes change colour on reduction, which living cells bring about.)
Series [2] has as its system canine MM cell. Particulars: cited from earlier work.
The nature of series [3]: Single administration plasma pharmacokinetics in tumor-bearing mice. In kind it is in vivo. Particulars: mouse plasma. In short, it runs like this:
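Plasma and tumor were taken from two mice per group per timepoint over 2–48 h. Validated LC-MS/MS was used; sapanisertib was read by MRM m/z 310.2→268.1, calibrated 1–1000 ng/mL. Noncompartmental analysis for destructive sampling gave Cmax, T1/2 and AUC to last timepoint, with AUC error by Bailer's method.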

The nature of series [4]: Preliminary dose range study in mice with canine M1 or M5 MM xenografts. In kind it is in vivo. To be noted: daily 3.0 mg/Kg, oral.
Series [5] deals with mTOR. To be noted: ATP-competitive mTOR selective inhibitor; ref https://adisinsight.springer.com/drugs/800030541; https://drugs.ncats.io/substance/JGH0DF1U03#activemoieties; cited from earlier work.
The format of series [6] is in vivo, mice. Particulars: for Liver hepatocelluar vacuolation, numbers of animals / Renal tubules scattered isolated necrosis and regeneration, numbers of animals / Renal tubules zonal cortical degeneration/necrosis, numbers of animals / Spleen red and white pulp hypocellularity, numbers of animals / Spleen lymphocytolysis, numbers of animals / Spleen lymphoid and hematopoietic hyperplasia, numbers of animals / Bone marrow hypocellularity, numbers of animals: n = 5. The method, boiled down: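 Non-tumor-bearing female nu/nu nude mice (n=5 per group) were dosed by oral gavage in 0.5% HPMC/0.2% Tween for 21 days. […] Bone marrow, kidney, spleen, liver and other organs were fixed for histopathology. Animals per lesion were counted and graded minimal/moderate/severe. Blood was taken into EDTA for complete counts before removal.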

The test system of series [7] is human cutaneous melanoma cells (WM3311, WM2032, WM853–2 and WM858). The series is described as follows: MTS viability assay, 72h, human cutaneous melanoma cell lines. Type of series: cell-based.
Series [8] relates to M1 or M5 canine MM subcutaneous xenografts. Particulars: oral 5.0 mg/Kg trametinib or 2.0 mg/Kg sapanisertib EOD for 3 weeks, single agents.
Series [9] concerns M1-derived metastatic subline. The series is described as follows: Tail vein injection metastasis study. In kind it is in vivo, mice. To be noted: trametinib 5.0 mg/Kg daily, sapanisertib 2.0 mg/Kg three times a week, four-week treatment.
Series [10] relates to p-ERK, p-AKT, p-S6 and p-4E-BP1 in M1 or M5 canine MM xenografts. The series is described as follows: Drug target modulation in vivo in tumor xenografts. Also noted: species or system mice. To be noted: three consecutive days; for p-ERK level in tumors: sapanisertib 2.0 mg/Kg or trametinib 5.0 mg/Kg oral. In short, it runs like this: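 Female nu/nu athymic nude mice, 6–8 weeks old, received 1×10⁶ M1 or M5 cells s.c. in the flank and were randomized at 75–150 mm³ (five per group). […] Tumor lysates went to western blot and fixed sections to H&E plus p-ERK/p-S6 IHC.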

Series [11] deals with Ras/MAPK and PI3K/Akt/mTOR signal transduction targets. In kind it is cell-based, canine. To be noted: for target inhibition in vitro (western blot): trametinib 10 nM, sapanisertib 40 nM, 4 and 24h, M1, M5 and Jones. In short, it runs like this:
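Cell lysates were immunoblotted for p-AKT, p-S6 and p-ERK (pathway activation) and for cyclin D1, cyclin B1, Bim, Bcl-xl, Mcl-1 and p-Bad.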
(In western blotting, separated proteins are transferred to a membrane and probed.)

The conditions of series [12]: patients receiving the clinically approved dose of 2 mg trametinib; cited from earlier work.
Setting [13] is: sapanisertib 2mg/kg daily, no lesion.
[14] abbreviates: sapanisertib 2mg/kg daily, severity + minimal.
[15] abbreviates: sapanisertib 2mg/kg daily, severity ++ moderate.
Where [16] appears, read: sapanisertib 2mg/kg daily, severity +++ severe.
Setting [17] is: sapanisertib 2mg/kg every other day, no lesion.
[18] abbreviates: sapanisertib 2mg/kg every other day, severity + minimal.

The term IC50 denotes the concentration that inhibits the measured activity by half. As a reminder, the AUC is concentration integrated over time. A word on the Cmax: it is the peak of the concentration-time curve.

The structures appear in SMILES notation. Like-named read-outs stand apart in the source and are kept apart here. Marks after values point to notes of the source that are not given here.

With `Nc1ccc(-c2ccc3ncc4ccc(=O)n(-c5cccc(C(F)(F)F)c5)c4c3c2)cn1` [Torin 2], the “cytotoxicity / sensitivity of cells” value in series [1] is given as “highly effective”.
Regarding `Cn1c(=O)n(-c2ccc(C(C)(C)C#N)cc2)c2c3cc(-c4cnc5ccccc5c4)ccc3ncc21` [dactolisib], the “cytotoxicity” value in series [2] (canine MM cells) is “dose dependent cytotoxicity”.
Turning to `CC(C)n1nc(-c2ccc3oc(N)nc3c2)c2c(N)ncnc21` [sapanisertib], in series [3], the “T1/2 in the presence of trametinib compared to sapanisertib alone” value was “approximately 50%” and the “change in sapanisertib PK in the presence of trametinib” value is on record as “no significant change”. For the same compound, the tolerability entry in series [4] is on record as “not well tolerated”. For the same compound, in series [5], the “selectivity for PI3K” value is greater than 100 fold. In addition, the tolerability entry in series [6] (2.0 mg/Kg alone EOD) is given as “well tolerated”. Besides, the “white blood cell counts finding” value in [6] (sapanisertib 2.0 mg/Kg daily) is “lymphopenia”. Besides, in [6] (setting [13]), the “Liver hepatocelluar vacuolation, numbers of animals” value (“Liver hepatocelluar vacuolation” below) was 2; the “Renal tubules scattered isolated necrosis and regeneration, numbers of animals” value is 5; the “Renal tubules zonal cortical degeneration/necrosis, numbers of animals” value was determined as 1; the “Spleen red and white pulp hypocellularity, numbers of animals” value amounted to 1. Moreover, in series [6] (setting [14]), the “Liver hepatocelluar vacuolation” value is 1; the “Renal tubules zonal cortical degeneration/necrosis, numbers of animals” value is on record as 1; the “Spleen lymphocytolysis, numbers of animals” value (“Spleen lymphocytolysis” for short) came to 5; the “Spleen lymphoid and hematopoietic hyperplasia, numbers of animals” value turned out to be 2. Moreover, the “Spleen red and white pulp hypocellularity, numbers of animals” value in [6] (setting [14]) stood at 2. Also, in series [6] (setting [15]), the “Bone marrow hypocellularity, numbers of animals” value (shortened to “Bone marrow hypocellularity”) is 3 ^†; the “Liver hepatocelluar vacuolation” value was 1; the “Renal tubules zonal cortical degeneration/necrosis, numbers of animals” value was 3; the “Spleen red and white pulp hypocellularity, numbers of animals” value is listed as 2. Moreover, in series [6] (setting [16]), the “Bone marrow hypocellularity” value came to 2 and the “Liver hepatocelluar vacuolation” value is recorded as 1. In addition, in series [6] (setting [17]), the “Bone marrow hypocellularity” value is given as 5; the “Liver hepatocelluar vacuolation” value stood at 5; the “Renal tubules scattered isolated necrosis and regeneration, numbers of animals” value is 1; the “Renal tubules zonal cortical degeneration/necrosis, numbers of animals” value came to 5. In addition, in [6] (setting [17]), the “Spleen lymphocytolysis” value is 2; the “Spleen lymphoid and hematopoietic hyperplasia, numbers of animals” value amounted to 2; the “Spleen red and white pulp hypocellularity, numbers of animals” value is listed as 5. In series [6] (setting [18]), the “Renal tubules scattered isolated necrosis and regeneration, numbers of animals” value is 4; the “Spleen lymphocytolysis” value is reported as 3; the “Spleen lymphoid and hematopoietic hyperplasia, numbers of animals” value is listed as 3. The compound also had an IC50 in [7] (Homo sapiens, WM2032, 72 h) of 10 to 100 nM. In series [8], the tolerability result is “tolerated with some varying body weight fluctuation” and the tumor growth result was “inhibited compared to vehicle-treated controls initially, but progression became evident over time”. In addition, the “intrathoracic metastatic tumor burden” value in series [9] is recorded as “not as effective as trametinib in abating metastasis”. Also, in series [10], the “p-ERK level in tumors” value is listed as “increased p-ERK level”. In series [10] (sapanisertib 2.0 mg/Kg oral), the “p-AKT, p-S6 and p-4EBP-1 levels in tumors” value is “reduced p-AKT as well as downstream effectors p-S6 and p-4EBP-1 levels”. For the same compound, in series [11] (canine MM cells), the “cyclin expression (western blot)” value was “effective in reducing cyclin B1” and the “phosphorylation of Bad” value is recorded as “inhibited phosphorylation of Bad”. Moreover, in series [11] (some cell lines), the “reciprocal activation of ERK1/2” value was “apparent reciprocal activation of ERK1/2”. In [11], the “target inhibition in vitro (western blot)” value is “inhibited their respective Ras/MAPK and PI3K/Akt/mTOR signal transduction targets”.
As to `CC(=O)Nc1cccc(-n2c(=O)n(C3CC3)c(=O)c3c(Nc4ccc(I)cc4F)n(C)c(=O)c(C)c32)c1` [trametinib], in [7] (human cutaneous melanoma cells, regardless of Ras and NF1 mutation status), the “sensitivity of cells” value was “sensitive”. In series [8], the tumor growth entry was “inhibited compared to vehicle-treated controls initially, but progression became evident over time”. Also, the “intrathoracic metastatic tumor burden” value in series [9] is given as “significantly less metastatic tumor burdens in the thorax compared to control vehicle-treated mice”. Moreover, the “p-ERK level in tumors” value in series [10] is on record as “less compared to vehicle-only treated mice”. Further, the “cytotoxicity / sensitivity of cells” value in [1] is “sensitive”. In addition, in series [12], the AUC is 248 ng·h/mL and the Cmax is reported as 8.03 ng/mL. The IC50 in [2] (read-out: IC50, inhibiting canine MM cell growth in vitro) is roughly 10 nM. For the same compound, in [11] (canine MM cells), the Bcl-xl levels entry was “reduced Bcl-xl levels”; the “cyclin expression (western blot)” value is “reduced the expression of cyclins D1 and B1”. In series [11], the “target inhibition in vitro (western blot)” value is “inhibited their respective Ras/MAPK and PI3K/Akt/mTOR signal transduction targets”.
